# Assay results: ChEMBL document CHEMBL1143134, “The number and distances of positive charges of polyamine side chains in a series of perylene diimides significantly influence their ability to induce G-quadruplex structures and inhibit human telomerase” (Bioorg Med Chem, 2008)
# Active and inactive are the calls of the source. No cut-off for these calls is given here.
# What was measured:
# [1] = target: Telomerase reverse transcriptase (Homo sapiens) (UniProt O14746); assay: Inhibition of human telomerase at 2 uM by TRAP assay
# Procedure, shortened: (§1)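 Cell-free modified TRAP assay using TSG4 primer and HeLa cell extract in TRAP buffer (20 mM Tris-HCl pH 8.3, 1.5 mM MgCl2, 68 mM KCl, 0.05% Tween 20, 1 mM EGTA). Compounds (2–20 µM) preincubated with primer for 2 h at 30 °C before extract was added. A 130-bp internal standard controls PCR efficiency. Percent inhibition from at least three independent experiments.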
# [2] = target: Telomerase reverse transcriptase (Homo sapiens) (UniProt O14746); assay: Inhibition of human telomerase by TRAP assay; procedure, shortened: as §1
# Sequence of Telomerase reverse transcriptase (Homo sapiens) (O14746 whole entry): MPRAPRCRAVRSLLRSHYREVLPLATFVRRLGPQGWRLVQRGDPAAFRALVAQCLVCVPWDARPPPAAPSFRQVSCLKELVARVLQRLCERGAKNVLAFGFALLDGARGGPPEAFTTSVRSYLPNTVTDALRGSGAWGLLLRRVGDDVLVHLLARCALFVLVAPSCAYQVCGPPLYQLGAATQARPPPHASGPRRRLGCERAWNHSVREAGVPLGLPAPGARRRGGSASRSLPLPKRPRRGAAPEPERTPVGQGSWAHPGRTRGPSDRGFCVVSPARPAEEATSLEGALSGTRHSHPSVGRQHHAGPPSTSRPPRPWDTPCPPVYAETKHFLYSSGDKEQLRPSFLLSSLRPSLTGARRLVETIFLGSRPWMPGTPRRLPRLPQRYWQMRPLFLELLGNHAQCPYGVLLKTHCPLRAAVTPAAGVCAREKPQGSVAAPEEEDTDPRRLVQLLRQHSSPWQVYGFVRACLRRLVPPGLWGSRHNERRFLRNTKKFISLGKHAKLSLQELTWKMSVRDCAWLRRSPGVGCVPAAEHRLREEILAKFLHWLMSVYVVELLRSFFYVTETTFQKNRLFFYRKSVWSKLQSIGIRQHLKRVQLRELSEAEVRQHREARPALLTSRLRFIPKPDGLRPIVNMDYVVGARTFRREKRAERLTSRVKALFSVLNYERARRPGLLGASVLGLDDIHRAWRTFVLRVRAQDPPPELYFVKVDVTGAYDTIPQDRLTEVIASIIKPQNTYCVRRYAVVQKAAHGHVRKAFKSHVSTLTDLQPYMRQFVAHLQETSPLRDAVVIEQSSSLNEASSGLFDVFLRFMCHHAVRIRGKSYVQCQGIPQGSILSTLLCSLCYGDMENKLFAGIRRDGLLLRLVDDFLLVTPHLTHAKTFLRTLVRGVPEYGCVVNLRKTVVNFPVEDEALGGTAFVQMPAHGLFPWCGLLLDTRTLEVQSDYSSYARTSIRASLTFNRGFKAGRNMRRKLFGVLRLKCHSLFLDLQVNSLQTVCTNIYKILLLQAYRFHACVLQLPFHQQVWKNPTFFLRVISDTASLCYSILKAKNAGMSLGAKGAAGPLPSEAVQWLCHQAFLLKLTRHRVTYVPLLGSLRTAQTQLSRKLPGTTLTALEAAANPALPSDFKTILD
inhibition [1] [%],Activity [2],Structure (SMILES)
30,,NCCCNCCCCNCCN1C(=O)c2ccc3c4ccc5c6c(ccc(c7ccc(c2c37)C1=O)c64)C(=O)N(CCNCCCCNCCCN)C5=O
,Active,CC(=O)NCCCNCCCCNCCN1C(=O)c2ccc3c4ccc5c6c(ccc(c7ccc(c2c37)C1=O)c64)C(=O)N(CCNCCCCNCCCNC(C)=O)C5=O
